From ChEMBL document CHEMBL4229344 (Eur J Med Chem, 2018)

Columns and labels:
[1] = molecular target: Vascular endothelial growth factor receptor 2 (Homo sapiens) (UniProt P35968)
[2] = molecular target: Mast/stem cell growth factor receptor Kit (Homo sapiens, UniProt P10721); assay: Inhibition of TEL-fused c-KIT (unknown origin) expressed in mouse BA/F3 cells assessed as growth inhibition after 72 hrs by CellTiter-Glo or CCK-8 assay; assay type: cell-based
In short: (§1)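 Parental BaF3 or IL-3-independent TEL-kinase BaF3 lines, made by retroviral infection and puromycin selection, grown in RPMI 1640 with 10% FBS. Cells seeded at 1–3 × 10^4 cells/mL with serial compound concentrations for 72 h. Viability read by CellTiter-Glo luminescence or CCK-8 absorbance at 450/655 nm and normalised to DMSO. GI50 obtained by triplicate testing with linear regression. Selectivity is the ratio of the two GI50 values.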

[3] = molecular target: Platelet-derived growth factor receptor alpha (Homo sapiens, UniProt P16234)
Chain of Platelet-derived growth factor receptor alpha (P16234 whole entry, the tested form may be a part): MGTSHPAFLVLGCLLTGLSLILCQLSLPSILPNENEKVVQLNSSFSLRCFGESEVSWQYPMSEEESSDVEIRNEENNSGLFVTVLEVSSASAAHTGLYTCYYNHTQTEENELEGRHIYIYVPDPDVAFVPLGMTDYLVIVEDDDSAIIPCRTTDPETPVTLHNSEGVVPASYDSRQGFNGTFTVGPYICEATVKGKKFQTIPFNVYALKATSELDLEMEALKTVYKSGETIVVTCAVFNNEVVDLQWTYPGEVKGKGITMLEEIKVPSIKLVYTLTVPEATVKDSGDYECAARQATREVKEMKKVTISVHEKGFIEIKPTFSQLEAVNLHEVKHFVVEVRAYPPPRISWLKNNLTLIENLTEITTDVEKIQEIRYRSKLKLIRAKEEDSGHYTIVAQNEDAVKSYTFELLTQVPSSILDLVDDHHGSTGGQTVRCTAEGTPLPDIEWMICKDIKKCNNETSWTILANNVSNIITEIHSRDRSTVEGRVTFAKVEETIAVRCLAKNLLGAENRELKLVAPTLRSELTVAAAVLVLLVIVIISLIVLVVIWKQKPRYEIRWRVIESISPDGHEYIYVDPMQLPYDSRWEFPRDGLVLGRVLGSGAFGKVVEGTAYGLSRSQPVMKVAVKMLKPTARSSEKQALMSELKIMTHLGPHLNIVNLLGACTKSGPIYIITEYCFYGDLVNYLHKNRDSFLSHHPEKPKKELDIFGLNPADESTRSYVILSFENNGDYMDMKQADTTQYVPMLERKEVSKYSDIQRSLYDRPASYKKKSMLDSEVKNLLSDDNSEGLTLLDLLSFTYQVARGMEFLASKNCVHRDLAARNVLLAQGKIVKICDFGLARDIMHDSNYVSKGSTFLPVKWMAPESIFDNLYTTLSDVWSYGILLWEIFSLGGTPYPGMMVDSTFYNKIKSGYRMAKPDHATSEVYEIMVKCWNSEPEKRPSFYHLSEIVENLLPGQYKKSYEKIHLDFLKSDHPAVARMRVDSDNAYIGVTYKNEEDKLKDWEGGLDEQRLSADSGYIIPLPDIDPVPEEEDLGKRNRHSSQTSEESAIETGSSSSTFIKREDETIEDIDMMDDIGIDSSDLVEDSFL

[4] = molecular target: Platelet-derived growth factor receptor beta (Homo sapiens, UniProt P09619); assay: Inhibition of TEL-fused PDGFRbeta (unknown origin) expressed in mouse BA/F3 cells assessed as growth inhibition after 72 hrs by CellTiter-Glo or CCK-8 assay; assay type: cell-based
Chain of Platelet-derived growth factor receptor beta (P09619 whole entry, the tested form may be a part): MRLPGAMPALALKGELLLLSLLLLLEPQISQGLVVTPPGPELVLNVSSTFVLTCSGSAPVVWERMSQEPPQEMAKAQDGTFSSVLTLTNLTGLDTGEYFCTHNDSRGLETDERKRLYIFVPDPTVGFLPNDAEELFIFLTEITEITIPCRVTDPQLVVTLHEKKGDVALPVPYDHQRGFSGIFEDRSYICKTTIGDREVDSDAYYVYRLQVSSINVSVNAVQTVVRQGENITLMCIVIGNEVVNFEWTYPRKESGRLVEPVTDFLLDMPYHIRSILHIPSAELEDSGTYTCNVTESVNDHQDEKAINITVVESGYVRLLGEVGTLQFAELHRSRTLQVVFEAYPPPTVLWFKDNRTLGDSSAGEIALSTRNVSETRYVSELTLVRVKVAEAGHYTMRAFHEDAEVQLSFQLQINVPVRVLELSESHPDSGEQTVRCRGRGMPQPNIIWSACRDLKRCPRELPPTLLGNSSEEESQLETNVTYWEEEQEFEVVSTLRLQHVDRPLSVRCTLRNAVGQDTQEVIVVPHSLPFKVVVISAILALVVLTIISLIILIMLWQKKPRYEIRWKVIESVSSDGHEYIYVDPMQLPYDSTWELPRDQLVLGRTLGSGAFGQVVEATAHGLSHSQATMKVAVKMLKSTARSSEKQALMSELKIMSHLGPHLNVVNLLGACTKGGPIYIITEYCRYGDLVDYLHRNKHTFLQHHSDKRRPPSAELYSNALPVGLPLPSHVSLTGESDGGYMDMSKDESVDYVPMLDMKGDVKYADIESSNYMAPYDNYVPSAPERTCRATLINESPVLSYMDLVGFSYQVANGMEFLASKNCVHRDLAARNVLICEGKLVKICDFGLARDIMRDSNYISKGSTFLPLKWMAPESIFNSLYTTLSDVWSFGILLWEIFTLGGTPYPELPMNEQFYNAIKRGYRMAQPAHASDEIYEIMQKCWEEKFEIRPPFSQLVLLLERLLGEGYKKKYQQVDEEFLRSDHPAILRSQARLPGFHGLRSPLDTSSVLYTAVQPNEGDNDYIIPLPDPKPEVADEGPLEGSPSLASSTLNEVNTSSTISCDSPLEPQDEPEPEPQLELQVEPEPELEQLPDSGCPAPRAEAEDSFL
In short: as §1

[5] = Cytotoxicity against mouse BA/F3 cells after 72 hrs by CellTiter-Glo or CCK-8 assay; assay type: cell-based, BaF3
In short: as §1

[6] = organism: Homo sapiens; assay: Selectivity index, ratio of GI50 for TEL-fused PDGFRbeta (unknown origin) expressed in mouse BA/F3 cells to GI50 for TEL-fused PDGFRalpha (unknown origin) expressed in mouse BA/F3 cells; assay type: cell-based
In short: as §1

Chain of Mast/stem cell growth factor receptor Kit (P10721 whole entry, the tested form may be a part): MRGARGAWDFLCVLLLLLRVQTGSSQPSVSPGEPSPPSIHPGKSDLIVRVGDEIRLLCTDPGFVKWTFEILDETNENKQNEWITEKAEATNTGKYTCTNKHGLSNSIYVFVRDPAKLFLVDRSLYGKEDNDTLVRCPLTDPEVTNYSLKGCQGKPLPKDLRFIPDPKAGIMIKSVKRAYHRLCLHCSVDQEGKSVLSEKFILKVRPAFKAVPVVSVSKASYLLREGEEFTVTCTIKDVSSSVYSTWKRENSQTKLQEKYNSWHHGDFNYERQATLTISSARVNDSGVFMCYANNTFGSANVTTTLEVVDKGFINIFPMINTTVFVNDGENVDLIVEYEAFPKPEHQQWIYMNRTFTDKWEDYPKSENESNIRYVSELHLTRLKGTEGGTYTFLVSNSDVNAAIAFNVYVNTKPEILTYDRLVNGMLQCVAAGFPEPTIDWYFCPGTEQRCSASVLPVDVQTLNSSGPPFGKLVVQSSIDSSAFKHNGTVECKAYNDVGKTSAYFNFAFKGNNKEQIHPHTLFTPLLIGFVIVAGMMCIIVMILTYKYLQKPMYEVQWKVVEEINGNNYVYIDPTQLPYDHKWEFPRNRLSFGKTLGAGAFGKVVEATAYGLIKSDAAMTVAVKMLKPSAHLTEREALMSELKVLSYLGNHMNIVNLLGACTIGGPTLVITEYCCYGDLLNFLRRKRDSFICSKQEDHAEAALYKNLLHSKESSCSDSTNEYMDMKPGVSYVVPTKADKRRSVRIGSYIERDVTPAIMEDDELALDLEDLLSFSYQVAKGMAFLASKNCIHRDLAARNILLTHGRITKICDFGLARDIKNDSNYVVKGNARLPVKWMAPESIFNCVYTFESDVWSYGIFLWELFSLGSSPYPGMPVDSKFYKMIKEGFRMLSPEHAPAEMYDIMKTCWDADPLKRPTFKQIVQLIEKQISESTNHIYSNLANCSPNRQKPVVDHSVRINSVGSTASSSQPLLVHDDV
Chain of Vascular endothelial growth factor receptor 2 (Homo sapiens) (P35968 whole entry, the tested form may be a part): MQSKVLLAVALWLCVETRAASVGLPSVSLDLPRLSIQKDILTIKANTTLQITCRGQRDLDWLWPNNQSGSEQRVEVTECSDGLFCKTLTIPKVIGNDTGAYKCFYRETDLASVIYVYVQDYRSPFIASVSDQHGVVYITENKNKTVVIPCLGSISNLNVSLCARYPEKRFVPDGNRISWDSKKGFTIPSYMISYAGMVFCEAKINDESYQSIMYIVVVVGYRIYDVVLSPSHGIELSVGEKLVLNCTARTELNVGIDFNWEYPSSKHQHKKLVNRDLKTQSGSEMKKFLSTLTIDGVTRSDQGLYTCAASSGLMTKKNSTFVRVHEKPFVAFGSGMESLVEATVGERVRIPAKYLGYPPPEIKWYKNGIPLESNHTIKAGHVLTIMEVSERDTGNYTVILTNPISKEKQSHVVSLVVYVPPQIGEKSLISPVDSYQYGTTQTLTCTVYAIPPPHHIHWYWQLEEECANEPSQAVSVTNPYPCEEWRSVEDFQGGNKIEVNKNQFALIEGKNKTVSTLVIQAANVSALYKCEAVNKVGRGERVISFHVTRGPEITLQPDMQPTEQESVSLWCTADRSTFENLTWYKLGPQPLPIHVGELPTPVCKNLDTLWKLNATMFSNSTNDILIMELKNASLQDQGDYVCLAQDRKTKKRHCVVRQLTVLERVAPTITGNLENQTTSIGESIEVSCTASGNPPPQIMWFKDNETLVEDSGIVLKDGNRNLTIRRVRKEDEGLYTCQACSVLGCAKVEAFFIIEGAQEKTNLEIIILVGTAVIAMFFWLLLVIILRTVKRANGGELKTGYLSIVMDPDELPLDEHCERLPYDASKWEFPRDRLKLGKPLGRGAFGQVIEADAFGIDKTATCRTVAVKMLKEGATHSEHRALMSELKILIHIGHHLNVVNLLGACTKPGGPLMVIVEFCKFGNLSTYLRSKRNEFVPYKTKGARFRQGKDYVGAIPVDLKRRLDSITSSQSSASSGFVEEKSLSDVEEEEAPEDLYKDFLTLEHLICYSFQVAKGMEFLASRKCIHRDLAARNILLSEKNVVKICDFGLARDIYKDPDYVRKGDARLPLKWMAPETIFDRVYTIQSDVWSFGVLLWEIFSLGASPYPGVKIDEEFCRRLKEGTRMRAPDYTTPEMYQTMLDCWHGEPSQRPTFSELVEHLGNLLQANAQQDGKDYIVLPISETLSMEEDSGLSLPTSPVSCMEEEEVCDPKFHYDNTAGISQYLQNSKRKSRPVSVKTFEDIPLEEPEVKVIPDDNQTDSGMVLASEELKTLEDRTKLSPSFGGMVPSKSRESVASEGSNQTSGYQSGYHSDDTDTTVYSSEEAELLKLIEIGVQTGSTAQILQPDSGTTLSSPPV

Row | SMILES | GI50 [1] [nM] | GI50 [2] [nM] | GI50 [3] [nM] | GI50 [4] [nM] | GI50 at 72 h [5] [nM] | RatioGI50 [6]
1 | Cc1ccc(NC(=O)c2ccc(CN(CCN(C)C)C(=O)c3cccs3)cc2)cc1Nc1nccc(-c2cccnc2)n1 | > 10000 | > 10000 | 56 | 207 | > 10000 | 
2 | C=CC(=O)N(CCN(CC)CC)Cc1ccc(C(=O)Nc2ccc(C)c(Nc3nccc(-c4cccnc4)n3)c2)cc1 | 4550 | 5140 | 344 | 1100 | 5450 | 
3 | Cc1ccc(NC(=O)c2ccc(CN(CCO)C(=O)CN(C)C)cc2)cc1Nc1nccc(-c2cccnc2)n1 | > 10000 | > 10000 | 363 | 3880 | > 10000 | 
4 | Cc1ccc(NC(=O)c2ccc(CN(CCO)C(=O)c3cccnc3)cc2)cc1Nc1nccc(-c2cccnc2)n1 | > 10000 | > 10000 | 353 | 3020 | > 10000 | 
5 | Cc1ccc(NC(=O)c2ccc(CNCCN(C)C)cc2)cc1Nc1nccc(-c2cccnc2)n1 | 4880 | 5000 | 24 | 125 | > 10000 | 
6 | Cc1ccc(NC(=O)c2ccc(CN(CCN3CCCC3)C(=O)c3cccnc3)cc2)cc1Nc1nccc(-c2cccnc2)n1 | > 10000 | > 10000 | 39 | 934 | > 10000 | 
7 | Cc1ccc(C(=O)N(CCN(C)C)Cc2ccc(C(=O)Nc3ccc(C)c(Nc4nccc(-c5cccnc5)n4)c3)cc2)cc1 | > 10000 | > 10000 | 100 | 240 | > 10000 | 
8 | Cc1ccc(NC(=O)c2ccc(NC(=O)c3cccnc3)cc2)cc1Nc1nccc(-c2cccnc2)n1 | 882 | 426 | 13 | 583 | 1700 | 
9 | C=CC(=O)N(CCC(C)C)Cc1ccc(C(=O)Nc2ccc(C)c(Nc3nccc(-c4cccnc4)n3)c2)cc1 | 5740 | 3940 | 19 | 230 | 5620 | 
10 | CCCC(=O)N(CCN(C)C)Cc1ccc(C(=O)Nc2ccc(C)c(Nc3nccc(-c4cccnc4)n3)c2)cc1 | 4760 | 5750 | 25 | 90 | > 10000 | 
11 | C=CC(=O)N(CCN(C)C)Cc1ccc(C(=O)Nc2ccc(C)c(Nc3nccc(-c4cccnc4)n3)c2)cc1 | > 10000 | > 10000 | 11 | 350 | > 10000 | > 30
12 | Cc1ccc(NC(=O)c2ccc(CN(CCN(C)C)C(=O)C(C)C)cc2)cc1Nc1nccc(-c2cccnc2)n1 | 8640 | 6110 | 39 | 123 | > 10000 | 
13 | Cc1ccc(NC(=O)c2ccc(CN(CCN(C)C)C(=O)CN(C)C)cc2)cc1Nc1nccc(-c2cccnc2)n1 | > 10000 | > 10000 | 120 | 9200 | > 10000 | 
14 | Cc1ccc(NC(=O)c2ccc(CN(CCN(C)C)C(=O)C3CC3)cc2)cc1Nc1nccc(-c2cccnc2)n1 | > 10000 | > 10000 | 112 | 437 | > 10000 | 
15 | Cc1ccc(NC(=O)c2ccc(CN(CCN(C)C)C(=O)C(C)(C)C)cc2)cc1Nc1nccc(-c2cccnc2)n1 | 5480 | 2530 | 17 | 61 | > 10000 | 
16 | Cc1ccc(NC(=O)c2ccc(CNC(=O)c3cccnc3)cc2)cc1Nc1nccc(-c2cccnc2)n1 | 348 | 216 | 14 | 341 | 1120 | 
17 | CCC(=O)N(CCN(C)C)Cc1ccc(C(=O)Nc2ccc(C)c(Nc3nccc(-c4cccnc4)n3)c2)cc1 | > 10000 | > 10000 | 36 | 504 | > 10000 | 14
18 | CCC(=O)Nc1ccc(C(=O)Nc2ccc(C)c(Nc3nccc(-c4cccnc4)n3)c2)cc1 | 6270 | 4940 | 12 | 888 | > 10000 | 
19 | C/C=C/C(=O)N(CCN(C)C)Cc1ccc(C(=O)Nc2ccc(C)c(Nc3nccc(-c4cccnc4)n3)c2)cc1 | 8540 | > 10000 | 54 | 219 | > 10000 | 
20 | Cc1ccc(NC(=O)c2ccc(CN(CCN(C)C)C(=O)c3ccno3)cc2)cc1Nc1nccc(-c2cccnc2)n1 | > 10000 | > 10000 | 166 | 787 | > 10000 | 
21 | CCN(CC)CCN(Cc1ccc(C(=O)Nc2ccc(C)c(Nc3nccc(-c4cccnc4)n3)c2)cc1)C(=O)c1cccnc1 | > 10000 | > 10000 | 33 | 699 | > 10000 | 

Now from value to compound, other results behind:

Row | GI50 [1] [nM] | GI50 [2] [nM] | GI50 [3] [nM] | GI50 [4] [nM] | SMILES | GI50 at 72 h [5] [nM] | RatioGI50 [6]
22 |  | > 10000 |  | 155 | C=CC(=O)NCc1ccc(C(=O)Nc2ccc(C)c(Nc3nccc(-c4cccnc4)n3)c2)cc1 | > 10000 | 
23 | 3220 | 2920 | 15 | 221 | CCC(=O)NCc1cccc(C(=O)Nc2ccc(C)c(Nc3nccc(-c4cccnc4)n3)c2)c1 | 4750 | 
24 | 2030 | 2940 |  | 757 | C=CC(=O)Nc1ccc(C(=O)Nc2ccc(C)c(Nc3nccc(-c4cccnc4)n3)c2)cc1 | 5600 | 
25 | 3340 | 250 | 13 | 98 | C=CC(=O)Nc1cc(C(=O)Nc2ccc(C)c(Nc3nccc(-c4cccnc4)n3)c2)cc(C(F)(F)F)c1 | 5460 | 
26 | > 10000 | 6220 | 14 | 201 | CCC(=O)NCc1ccc(C(=O)Nc2ccc(C)c(Nc3nccc(-c4cccnc4)n3)c2)cc1 | > 10000 | 
27 | > 10000 | 300 | 59 | 161 | C=CC(=O)NCc1ccc(C(=O)Nc2ccc(C)c(Nc3nccc(-c4cccnc4)n3)c2)cc1C(F)(F)F | > 10000 | 
28 | > 10000 | 4750 | 160 | 244 | C=CC(=O)NCc1cccc(C(=O)Nc2ccc(C)c(Nc3nccc(-c4cccnc4)n3)c2)c1 | > 10000 | 
29 | 1570 | 1530 | 8 | 173 | C=CC(=O)Nc1cccc(C(=O)Nc2ccc(C)c(Nc3nccc(-c4cccnc4)n3)c2)c1 | 2480 | 
30 | 1560 | 580 | 13 | 48 | C=CS(=O)(=O)NCc1ccc(C(=O)Nc2ccc(C)c(Nc3nccc(-c4cccnc4)n3)c2)cc1 | 7710 | 
31 | 3410 | 66 | 5 | 82 | Cc1ccc(NC(=O)c2ccc(CNC(=O)c3cccnc3)c(C(F)(F)F)c2)cc1Nc1nccc(-c2cccnc2)n1 | 8330 | 
32 | > 10000 | 104 | 39 | 231 | CCC(=O)Nc1cc(C(=O)Nc2ccc(C)c(Nc3nccc(-c4cccnc4)n3)c2)cc(C(F)(F)F)c1 | > 10000 | 
